Data taken from PMC428586 (Reproductive biology and endocrinology : RB&E, 2004).
Several values for one entry are separate records, joined by “and”; a condition that tells them apart may be missing. Equal values may be shown once. Marks after values point to notes of the source that are not given here.

What was measured:
[1] = system: chick chorioallantoic membrane (CAM); conditions: due to inhibition of DNA synthesis; cited from earlier work
[2] = system: hamster oviduct (infundibulum) cilia; assay: Ciliary beat frequency assay, hamster oviductal explants in vitro; type: cell-based, golden hamster (Mesocricetus auratus); conditions: for Efficacy, Ciliary Beat Frequency: mean percentage of inhibition at the LOAEL
[3] = system: hamster oviduct infundibular smooth muscle; assay: Infundibular smooth muscle contraction assay, hamster oviduct explants in vitro; type: cell-based, golden hamster (Mesocricetus auratus); conditions: for LOAEL, infundibular smooth muscle contraction: as stated in the abstract; for LOAEL, Contraction Rate: lowest observable adverse effect level, hamster infundibulum in EBSS-H with 0.1% BSA, n = 4 infundibula; for Efficacy, Contraction Rate: mean percentage of inhibition at the LOAEL
[4] = system: hamster oviduct (infundibulum); assay: Oocyte pickup rate assay, hamster oviduct explants in vitro; type: cell-based, golden hamster (Mesocricetus auratus); conditions: for Efficacy, Oocyte Pickup Rate: mean percentage of inhibition at the LOAEL
Outline: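 Female golden hamsters were primed with 25 IU PMSG on estrous day 1 and 25 IU hCG on day 3, then killed with CO2 about 12 h later. On infundibulum explants, transit time of an oocyte-cumulus complex (OCC) along a fixed path was timed, 6–10 times each in EBSS-H/0.1% BSA control, one test dose (10-13–10-5 M screen; ANOVA), and recovery. The LOAEL was repeated to n = 4 infundibula, and efficacy was taken as mean % inhibition there.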

[5] = system: male rats; conditions: cited from earlier work
[6] = system: female mice; conditions: due to effects on adrenal function; cited from earlier work
[7] = system: rats; conditions: dose-dependent; cited from earlier work
[8] = more inhibitory than pyridine, pyridine data ref 16
[9] = lowest observable adverse effect level, hamster infundibulum in EBSS-H with 0.1% BSA, n = 4 infundibula

Structure (SMILES)	LOAEL, Ciliary Beat Frequency ([2]; as stated in the abstract)	Efficacy, Ciliary Beat Frequency [2]	LOAEL, infundibular smooth muscle contraction [3]	LOAEL, Contraction Rate [3]	Efficacy, Contraction Rate [3]	LOAEL, oocyte pickup rate ([4]; as stated in the abstract)	Efficacy, Oocyte Pickup Rate [4]	LOAEL, Ciliary Beat Frequency [2, 9]	also measured
c1cnccn1 [pyrazine]	1 picomolar	25%	1 nM	10^-9 M	40%	10 picomolar	29%		Effect on CAM and embryo growth [1]: inhibited both CAM and embryo growth at picomolar doses; Inhibitory potency relative to pyridine, ciliary beat frequency [2, 8]: at least 1 million; Inhibitory potency relative to pyridine, infundibular smooth muscle contraction [3, 8]: at least 1 million; LOAEL dose, oocyte pickup rate assay ([4]; LOAEL expressed in ppb for comparison with food levels): 4 ppb; Inhibitory potency relative to pyridine, oocyte pickup rate [4, 8]: at least 1 million
Cc1cnc(C)c(S)n1 [3,6-dimethylpyrazine-2-thiol]									Effect on prostate and seminal vesicle weights [5]: caused a decrease in prostate and seminal vesicle weights
Cc1cnc(C)c(C)n1 [2,3,5-trimethylpyrazine]		18%		10^-9 M	58%		10%	10^-9 M	
Cc1cnccn1 [2-methylpyrazine]	1 picomolar	11* %	10 picomolar		61** %	10 picomolar	43* %		Decrease of LOAEL in the smooth muscle contraction assay relative to pyrazine [3]: 100 fold
Cc1cncc(C)n1 [2,6-dimethylpyrazine]		5** %		10^-7 M	85*** %		3.5% and 3** %	10^-6 M	Efficacy, Contraction Rate ([3]; listed as 2,6-Dimethylpyrazine): 85%; LOAEL, oocyte pickup rate [4, 9]: 10^-9 M
Cc1cnc(C)cn1 [2,5-dimethylpyrazine]		34%		10^-9 M	40%		10* %	10^-8 M	Effect on onset of puberty [6]: delayed the onset of puberty; Efficacy, Oocyte Pickup Rate ([4]; listed as 2,5-Dimethylpyrazine): 9.9%; Effect on uterine weight [7]: caused a decrease in uterine weight
CCc1cnccn1 [2-ethylpyrazine]	1 picomolar	3** %	1 picomolar		38%	10 picomolar	45* %		Decrease of LOAEL in the smooth muscle contraction assay relative to pyrazine [3]: 1000 fold
COc1nccnc1C [2-methoxy-3-methylpyrazine]		18%			17** %		13%	10^-9 M	Efficacy, Contraction Rate ([3]; listed as 2-Methoxy-3-methylpyrazine): 17%
